# ChEMBL document CHEMBL5532692, “Structure-based virtual screening of unbiased and RNA-focused libraries to identify new ligands for the HCV IRES model system” (RSC Med Chem, 2024)
# pEC50, pKd: −log10 of the molar value.
# Target: Internal ribosome entry site (IRES)
# Test: Binding affinity to HCV IRES subdomain IIa RNA assessed as dissociation constant by MST assay
# Assay type: nucleic-acid assay, Hepacivirus hominis
# Conditions: not given
# In short: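 Same two-stranded IIa RNA, Cy5-labelled, annealed at 75 °C then cooled to room temperature for at least 20 min in 10 mM HEPES pH 7.0, 2 mM MgCl2. Used at 30 nM with compound from 1 mM (or 316/100 μM if solubility-limited) to 0.01 μM in 3.16-fold steps, 2% DMSO final. Thermophoresis read after 18 s laser on-time. KD from triplicates.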
row,pKd,SMILES
1,4.06,CNC(=N)Nc1nc(C)c2ccc(OC)cc2n1
2,3.87,COc1ccc2c(C)nc(NC(=N)N)nc2c1
3,≤ 4.30,Nc1cc(-c2ccc3[nH]ncc3c2)c2cc[nH]c2n1
4,≤ 4.00,NC1=NC(c2cn[nH]c2-c2cccc(O)c2)n2c(nc3ccccc32)N1 (stereo unspecified)
5,3.72,CCOc1ccc2c(C)nc(NC(=N)N)nc2c1

row,SMILES,pKd
1,CC(C)NCC(O)COc1ccc2[nH]cc(CCN)c2c1 (stereo unspecified),3.87
2,N=C(N)NC(=O)c1nc(Cl)c(N)nc1N [AMILORIDE],≤ 4.00

# Target: Internal ribosome entry site (IRES)
# Test: Binding affinity to HCV IRES subdomain IIa RNA assessed as reduction in FRET signal by FRET assay
# Assay type: nucleic-acid assay, Hepacivirus hominis
# Conditions: not given
# In short: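 Two-stranded HCV IRES IIa RNA, 5'-Cy3 on one strand and 5'-Cy5 on the other, annealed at 75 °C then cooled to room temperature for at least 20 min in 10 mM HEPES pH 7.0, 2 mM MgCl2. RNA at 100 nM with compound; excitation 480 nm, Cy5 emission 670 nm. Dose–response 1 mM to 100 nM in 3.16-fold steps, 2% DMSO final. EC50 from at least triplicates.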
row,pEC50,SMILES
1,≤ 3.00,NC1=NC(c2cn[nH]c2-c2cccc(O)c2)n2c(nc3ccccc32)N1 (stereo unspecified)

# System: Internal ribosome entry site (IRES)
# Test: Binding affinity to HCV IRES subdomain IIa RNA
# Conditions: Hepacivirus hominis; dose 0.001-1000 µM
row,Activity,SMILES
1,Dose-Dependent Effect,COc1cccc(C2NC(N)=Nc3nc4ccccc4n32)c1 (stereo unspecified)
2,Dose-Dependent Effect,NC1=Nc2nc3ccccc3n2C(C2CC2)N1 (stereo unspecified)
3,Dose-Dependent Effect,NC1=NC(c2ccccc2)n2c(nc3ccccc32)N1 (stereo unspecified)
